In the library only some 5.5% were active in any assay of this set; here they are far more common.
BB579 growth dn – chemicals that inhibit yeast BB579 growth in restrictive medium (lifespan-shortening candidates); inhibition, % at 10 µM; S. cerevisiae BB579 growth, OD615, 48 h; AID 804; hit rate 0.51% among 140,000;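 active = inhibition above a set limit, 3 SD over the mean compound inhibition, cut at about 44% in these data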
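System: Saccharomyces cerevisiae DeaD strain BB579, replicative lifespan model yeast. Buffer or medium: restrictive glucose-based CSMM-D medium. Doses: one dose, 10 µM compound with 0.25% DMSO. Timing: 4 h preincubation and 48 h exposure at 30 °C. Detection: turbidity as optical density at 615 nm. Benchmarks: amphotericin B 10 µg/mL, positive.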
Yeast lifespan up – yeast lifespan extension; AID 775; hit rate 0.68% among 130,000; S. cerevisiae growth with nicotinamide, OD615; deaD strain in restrictive glucose medium; inhibition of the nicotinamide effect, % at 10 µM;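 active = inhibition above a set limit, placed 3 SD over the median of all compounds, cut at about 26% in these data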;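 also: 0% = nicotinamide-treated wells and 100% = cells grown without nicotinamide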
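Material: Modified budding yeast, DeaD strain | Medium: Restrictive glucose medium | Probe or stimulus: 1.5 mM nicotinamide | Dosing: Single dose 10 µM compound, 0.25% DMSO | Times: 48 h at 30 °C | Technique: OD615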
RAM network inh – yeast RAM network inhibition. S. cerevisiae dse1pr::URA3 reporter, 5-FOA growth OD615, 2 d; analog-sensitive cbk1-as2 kinase mutant strain. inhibition, % at 50 µM. hit rate 1.8% among 190,000. AID 868;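 active = inhibition above a set limit, 3 SD over mean compound inhibition, cut at about 8.4% in these data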;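 also: 0% = DMSO-only wells with no growth and 100% = 10 µM 1-NA-PP1 full growth; inhibition rescues growth on 5-FOA so higher OD means more RAM inhibition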
KCC2 mod – KCC2 (human) Cl- transport modulation. Q9H2X9. KCC2 cells, thallium flux FluoZin-2 fluorescence. B-score of Tl+ flux slope (higher = more flux/activation; lower = inhibition) at 10 µM. hit rate 2.2% among 190,000;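 active = thallium flux slope and its plate-corrected score both differing from the plate sample mean at a set confidence after two filtering rounds, in either direction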;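 also: slope of fluorescence scaled to starting intensity during 10 to 20 s after thallium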
Target sequence (Q9H2X9 whole entry, looked up): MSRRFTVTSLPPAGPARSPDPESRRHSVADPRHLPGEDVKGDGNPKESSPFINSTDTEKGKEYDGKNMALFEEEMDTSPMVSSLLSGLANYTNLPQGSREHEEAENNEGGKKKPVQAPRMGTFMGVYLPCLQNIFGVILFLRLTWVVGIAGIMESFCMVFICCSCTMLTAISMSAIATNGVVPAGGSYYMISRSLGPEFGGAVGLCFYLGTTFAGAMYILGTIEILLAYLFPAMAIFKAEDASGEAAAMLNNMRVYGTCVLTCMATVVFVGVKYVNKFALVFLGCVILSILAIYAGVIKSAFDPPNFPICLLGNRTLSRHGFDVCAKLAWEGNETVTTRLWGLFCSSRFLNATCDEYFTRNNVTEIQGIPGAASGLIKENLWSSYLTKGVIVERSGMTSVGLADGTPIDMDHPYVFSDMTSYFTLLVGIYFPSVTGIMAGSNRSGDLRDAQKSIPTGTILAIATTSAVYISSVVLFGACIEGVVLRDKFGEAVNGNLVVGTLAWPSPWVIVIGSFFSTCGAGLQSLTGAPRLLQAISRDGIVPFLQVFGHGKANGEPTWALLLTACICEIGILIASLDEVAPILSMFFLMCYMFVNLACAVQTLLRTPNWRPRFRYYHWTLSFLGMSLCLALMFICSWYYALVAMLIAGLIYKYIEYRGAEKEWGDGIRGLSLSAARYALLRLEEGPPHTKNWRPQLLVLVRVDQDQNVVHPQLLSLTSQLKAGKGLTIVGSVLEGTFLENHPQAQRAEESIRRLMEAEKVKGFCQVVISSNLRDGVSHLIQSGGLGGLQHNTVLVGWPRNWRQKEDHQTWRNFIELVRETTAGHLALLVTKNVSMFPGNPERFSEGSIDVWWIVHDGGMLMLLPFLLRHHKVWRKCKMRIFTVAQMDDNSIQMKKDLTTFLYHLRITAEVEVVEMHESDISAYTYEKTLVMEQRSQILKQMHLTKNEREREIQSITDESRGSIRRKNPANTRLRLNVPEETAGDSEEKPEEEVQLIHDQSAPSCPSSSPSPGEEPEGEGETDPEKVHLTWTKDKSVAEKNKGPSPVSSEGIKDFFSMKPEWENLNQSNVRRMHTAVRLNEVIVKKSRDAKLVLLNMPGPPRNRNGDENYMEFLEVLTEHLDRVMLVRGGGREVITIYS
WT yeast gro inh – growth inhibition of WT yeast, mitochondrial fusion screen; inhibition, % at 10 µM; mitochondrial fusion phenotypic screen, WT strain; AID 1362; hit rate 2.1% among 190,000; in the data active = inhibition above about 58%; tested in S. cerevisiae
KCC2 sec1 – confirmation of human KCC2 transport modulators | shares compounds with KCC2 mod | HEK293-KCC2, thallium flux, FluoZin2 fluorescence; active compounds read high | normalised thallium flux (F/F0 slope) at 10 µM | hit rate 15% among 3,700 | AID 1713;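 active = thallium flux slope above the same plate's solvent-only control mean plus 3 SD; inconclusive = the two replicate wells disagree; inactive = no significant difference from solvent-only control wells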
KCC2 bumet counter – bumetanide-insensitive thallium flux in KCC2 cells with ouabain, counter-screen; shares compounds with KCC2 mod; HEK293-KCC2 + bumetanide/ouabain, thallium flux FluoZin2; active compounds read high; normalized thallium flux at 10 µM; hit rate 49% among 3,700; AID 1714;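 active = thallium entry rate above the same plate's blocked-transporter control wells by more than 3 SD; inconclusive = the two repeat wells disagree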;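 also: raw slope of fluorescence over initial fluorescence between 10 and 20 s after thallium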
KCC2 sec2 – KCC2 (human) modulation, second secondary assay | shares compounds with KCC2 mod | normalized thallium flux at 10 µM | AID 1715 | hit rate 23% among 3,700 | HEK293-KCC2, thallium flux FluoZin2 fluorescence; actives lie on both sides; F/F0 rise rate, 10–20 s post-thallium;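 active = thallium flux slope more than 3 SD above or below the plate's solvent-only control mean, mostly below; inconclusive = the two repeat wells disagreed; inactive = no significant shift from solvent-only controls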;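 also: raw slope with 0.1% DMSO as baseline and bumetanide as block control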
HEK counter1 – acts in parental HEK cells, KCC2 counter-screen; shares compounds with KCC2 mod; HEK293 parental cells, thallium flux FluoZin2, ouabain; baseline-ratio fluorescence slope, 10–20 s after thallium; thallium flux rate (normalised fluorescence) at 10 µM; hit rate 46% among 3,700; AID 1716;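 active = thallium flux rate significantly above the same plate's solvent-only control wells, beyond their mean plus 3 SD; inconclusive = the two replicate wells gave conflicting results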
KCC2 ouabain – KCC2 (human) modulation, ouabain retest. raw Tl+ flux slope (below DMSO = inhibition, above = activation) at 10 µM. shares compounds with KCC2 mod. HEK293-KCC2, thallium flux FluoZin2 fluorescence; bidirectional: low = inhibitor, high = activator. hit rate 48% among 3,700;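 active = thallium flux slope beyond 3 SD from same-plate DMSO control mean in most replicates, usually higher, sometimes lower; inconclusive = repeat tests gave conflicting results; inactive = no significant difference from controls in most replicates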;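 also: slope of initial-normalized fluorescence between seconds 10 and 20 after thallium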
HEK293 Tl flux2 – parental HEK flux effect, counter-screen 2 | HEK293 parental, thallium flux FluoZin-2 fluorescence slope | thallium flux slope at 10 µM | shares compounds with KCC2 mod | hit rate 33% among 3,700 | AID 1718;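 active = thallium flux slope above the same plate's solvent-control mean plus 3 SD in both duplicate wells; inconclusive = duplicate wells that disagreed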;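 also: run without ouabain in cells lacking the KCC2 cotransporter; slope of fluorescence scaled to its starting value between 10 and 20 s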
An asterisk follows results filed as active; ? = inconclusive; . = no result given.

SMILES | BB579 growth dn | Yeast lifespan up | RAM network inh | KCC2 mod | WT yeast gro inh | KCC2 sec1 | KCC2 bumet counter | KCC2 sec2 | HEK counter1 | KCC2 ouabain | HEK293 Tl flux2
COc1cccc(NC(=S)N/N=C2\CC3CCC2(C)C3(C)C)c1 (stereo not drawn) | . | . | 1 | 11* | 71* | 0.0079 | 0.027* | ? | 0.024* | 0.031* | 0.03*
CC1CC(N(C(=O)c2ccco2)c2ccccc2)c2ccccc2N1C(=O)c1ccco1 (stereo not drawn) | -62 | 16 | 0 | -3.1 | 16 | . | . | . | . | . | .
CC(=O)N1CCN(C(=S)NC(=O)c2c(-c3ccccc3Cl)noc2C)CC1 | . | . | 0 | 1.3 | -7 | . | . | . | . | . | .
S=C(Nc1ccccc1)Nc1nc2ccccc2n1CCOc1ccccc1 | 14 | -9 | 4 | 29* | -17 | 0.011* | 0.059* | 0.029 | 0.017* | 0.036* | ?
COc1ccc(OC)c(NC(=O)C(=O)NCc2ccncc2)c1 | -56 | -4 | 0 | 0 | -13 | . | . | . | . | . | .
CCOC(=O)c1cc2c(nc1NC(=S)NCc1ccccc1)CCCC2 | -14 | 7 | 2 | 5.2* | 8 | 0.0073 | 0.03* | 0.039* | 0.038* | 0.063* | 0.018*
COc1ccccc1NS(=O)(=O)c1cccc2cccnc12 | -19 | -7 | 0 | 2.7* | -4 | 0.0093 | 0.014* | 0.035 | ? | 0.023 | ?
CCC(C)n1ncn(-c2ccc(N3CCN(c4ccc(OCC5COC(Cn6cncn6)(c6ccc(Cl)cc6Cl)O5)cc4)CC3)cc2)c1=O (stereo not drawn) | . | . | . | -1.6 | -66 | . | . | . | . | . | .
Cn1c(=O)c2c(O)c(C=Nc3ccc(F)cc3)c(=O)n(C)c2n(C)c1=O | . | . | . | 0.093 | . | . | . | . | . | . | .
CN(C)S(=O)(=O)Oc1ccsc1C(=O)Nc1ccc(Cl)c(Cl)c1 | -19 | -7 | 4 | -0.65 | 45 | . | . | . | . | . | .
c1ccc(-c2csc(Cc3nnc4n3CCCCC4)n2)cc1 | 23 | -23 | 0 | -1.8 | 3 | 0.0061 | 0.0056 | 0.027 | 0.0065 | 0.014* | 0.0096
C=CCn1cnc2scc(-c3ccc(C)cc3)c2c1=O | -68 | -14 | 0 | . | -7 | . | . | . | . | . | .
C/C(=N\NC(=O)c1cc(Br)ccc1O)c1cccs1 | . | . | 4 | 15* | 0 | 0.0087 | 0.031* | 0.043* | 0.03* | 0.037* | 0.033*
CCn1nc(C(=O)OCC(=O)c2ccc(F)cc2)c2ccccc2c1=O | . | . | 0 | -5.4* | 4 | 0.0061 | 0.0043 | 0.027 | ? | ? | 0.0092
O=C(O)c1ccccc1Nc1ccccc1C(=O)O | -7 | -13 | 4 | -0.66 | 3 | . | . | . | . | . | .
Oc1c(N=NC(=S)Nc2ccccc2F)c2ccccc2n1Cc1ccccc1F | . | . | 4 | 11* | -11 | 0.0055 | 0.034* | 0.034 | 0.012* | 0.025* | ?
COc1ccc(/C=N/Nc2nnc(Cc3ccc(OC)c(OC)c3)c(=O)[nH]2)cc1 | -26 | 2 | 4 | 0.42 | 6 | . | . | . | . | . | .
CC(C)Cn1c(-c2csc3c2CCCC3)n[nH]c1=S | -9 | -1 | 1 | 4.8* | 50 | 0.011 | 0.033* | 0.031 | 0.011* | 0.029* | 0.01
CCc1ccc(Nc2nnc(SCC(=O)Nc3sccc3C(N)=O)s2)cc1 | -1 | -4 | 4 | -4.9* | -5 | 0.0054 | 0.0047 | 0.023* | 0.0069 | ? | 0.011
O=C(NC(=S)Nc1c(Cl)ccc2nsnc12)c1ccco1 | -9 | 0 | 2 | 19* | 0 | 0.021* | 0.067* | 0.037 | 0.025* | 0.045* | 0.015*
NS(=O)(=O)c1ccc(Sc2nc3ccccc3s2)c([N+](=O)[O-])c1 | . | . | . | -0.89 | . | . | . | . | . | . | .
O=C(c1ccc2c(Cl)c3c(nc2c1)CCCC3)N1CCN(c2ccc(F)cc2)CC1 | -31 | 12 | 2 | -3.8 | 41 | . | . | . | . | . | .
Cc1cc(C)n(/N=C/c2ccc(C(C)C)cc2)c(=O)c1C#N | -27 | -11 | 2 | -2.8 | -5 | . | . | . | . | . | .
S=c1[nH]nc(COc2ccc(Cl)cc2)o1 | -10 | 1 | -1 | -6.1* | -18 | 0.0072 | ? | 0.022* | 0.0081 | ? | 0.011
O=C(COC(=O)CC(c1ccccc1)c1ccccc1)Nc1c(F)cccc1F | -71 | 12 | 8 | -0.027 | 17 | . | . | . | . | . | .
SMILES | BB579 growth dn | Yeast lifespan up | RAM network inh | KCC2 mod | WT yeast gro inh | KCC2 sec1 | KCC2 bumet counter | KCC2 sec2 | HEK counter1 | KCC2 ouabain | HEK293 Tl flux2
COc1ccc(NC(=S)NNC(=O)c2ccccc2OC(F)F)cc1 | -45 | -3 | 2 | 0.04 | 15 | . | . | . | . | . | .
COC(=O)C(Cc1ccccc1)NC(=O)c1cccc(S(=O)(=O)N(C)C)c1 (stereo not drawn) | . | . | 1 | -1.2 | -16 | . | . | . | . | . | .
CC1C/C(=N\NC(=O)c2ccc([N+](=O)[O-])cc2)CC(C)(C)C1 (stereo not drawn) | . | . | . | 5.4* | . | 0.01 | 0.016* | 0.029 | 0.009* | 0.027* | ?
CC1CC(C)CN(C(=O)CCCn2c(=S)[nH]c3ccccc3c2=O)C1 (stereo not drawn) | -29 | -6 | 2 | 5.4* | -14 | 0.0054 | 0.029* | 0.035 | 0.011* | ? | ?
COc1ccc(-c2nc(-c3ccccc3)nc(N3CCN(C)CC3)c2C#N)cc1 | -77 | -25 | 1 | -0.034 | 0 | . | . | . | . | . | .
NC(=S)Nc1ccc(C(F)(F)F)cc1Cl | . | . | . | 0.042 | . | . | . | . | . | . | .
Cc1c(N/C(=N/S(=O)(=O)c2ccccc2)c2ccc(Cl)cc2)c(=O)n(-c2ccccc2)n1C | -10 | -1 | 0 | 0.31 | -2 | . | . | . | . | . | .
Cc1csc(NC(=O)CSc2ccc(-c3ccccc3)nn2)n1 | . | . | 4 | -5.6* | -8 | 0.014 | 0.0051 | 0.019* | 0.0068 | 0.013 | 0.0097
O=C(NCc1cccnc1)c1ccc(COc2ccccc2Br)o1 | -38 | -14 | 1 | -4.7* | -21 | 0.0095 | 0.0056 | 0.029* | 0.0043 | 0.014* | 0.012
C=CCSc1nnc(C)c(/C=C/Nc2ccc(Cl)cc2)n1 | . | . | 1 | -0.79 | 24 | . | . | . | . | . | .
COc1ccccc1N1C(=O)CC(Sc2n[nH]c(-c3cccc(C)c3)n2)C1=O (stereo not drawn) | -39 | 3 | 1 | -0.045 | -5 | . | . | . | . | . | .
Cc1ccc(/C=N/n2c(-c3ccc(Cl)cc3)n[nH]c2=S)o1 | . | . | . | 7.9* | . | 0.016* | 0.035* | 0.038 | 0.011* | 0.026 | ?

From PubChem
